Measurements published in ChEMBL document CHEMBL1155265, “Design, synthesis and in vitro antibacterial/antifungal evaluation of novel 1-ethyl-6-fluoro-1,4-dihydro-4-oxo-7(1-piperazinyl)quinoline-3-carboxylic acid derivatives” (2009).

Key:
Type in all cases: functional
Bacillus subtilis = assay: Antibacterial activity against Bacillus subtilis at 50 mg/L after 24 hrs by agar well diffusion method; settings: read-out: DIZ
Method in brief: (§1)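 Bacteria plated as 0.8 mL of 24-h-old inoculum mixed into 60 mL sterile molten agar cooled to 45 °C, poured into three dishes. Wells bored with centres at least 24 mm apart. Test sample at 50 mg/L in DMSO added to wells. DMSO served as negative control and agricultural streptomycin sulfate as positive control. Read-out was inhibition zone diameter (mm).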

Erwinia = assay: Antibacterial activity against Erwinia aroideae at 50 mg/L after 24 hrs by agar well diffusion method; settings: read-out: DIZ; method in brief: as §1
Xanthomonas axonopodis = assay: Antibacterial activity against Xanthomonas axonopodis at 50 mg/L after 24 hrs by agar well diffusion method; settings: read-out: DIZ; method in brief: as §1
Cytospora mali = assay: Antifungal activity against Valsa mali at 200 mg/L by plate growth rate method; settings: read-out: GI
Method in brief: (§2)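 Compound dissolved in DMSO and mixed into molten PDA at 45 °C at 200 mg/L, then plates allowed to set. A 5 mm mycelial agar disc was placed at the centre. Plates were incubated at 28 °C in the dark until the untreated control covered the plate. Colony diameters were measured and growth inhibition calculated by Abbott's formula. Each compound was tested three times.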

Rhizoctonia solani = assay: Antifungal activity against Rhizoctonia solani at 200 mg/L by plate growth rate method; settings: read-out: GI; method in brief: as §2
Ralstonia solanacearum = assay: Antibacterial activity against Ralstonia solanacearum at 50 mg/L after 24 hrs by agar well diffusion method; settings: read-out: DIZ
Fusarium graminearum = assay: Antifungal activity against Gibberella zeae at 200 mg/L by plate growth rate method; settings: read-out: GI
Method in brief: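 Plate growth rate method: compound dissolved in DMSO, mixed into sterile PDA at 45 °C to 200 mg/L, plates poured. A 5 mm mycelium agar disc placed centrally; incubated at 28 °C in the dark until the untreated control covered the plate. Colony diameters measured; growth inhibition computed by Abbott's formula. Each compound tested three times.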

Xanthomonas oryzae = assay: Antibacterial activity against Xanthomonas oryzae at 50 mg/L after 24 hrs by agar well diffusion method; settings: read-out: DIZ

Row | Structure (SMILES) | zone of inhibition at 50 µg/mL (Bacillus subtilis) [mm] | zone of inhibition at 50 µg/mL (Erwinia) [mm] | zone of inhibition at 50 µg/mL (Xanthomonas axonopodis) [mm] | inhibition of growth at 200 µg/mL (Cytospora mali) [%] | inhibition of growth at 200 µg/mL (Rhizoctonia solani) [%] | zone of inhibition at 50 µg/mL (Ralstonia solanacearum) [mm] | inhibition of growth at 200 µg/mL (Fusarium graminearum) [%] | zone of inhibition at 50 µg/mL (Xanthomonas oryzae) [mm]
1 | CCn1cc(C(=O)O)c(=O)c2cc(F)c(N3CCN(C(=O)c4ccccc4O)CC3)cc21 | 22.7 | 16.5 | 14.4 | 17 | 0 | 2.06 | 15 | 16.7
2 | CCn1cc(C(=O)O)c(=O)c2cc(F)c(N3CCN(C(=O)COc4ccc(F)cc4)CC3)cc21 | 13.9 | 13.3 | 11.1 | 12 | 52 | 3.31 | 15 | 11
3 | CCn1cc(C(=O)O)c(=O)c2cc(F)c(N3CCN(C(=O)/C=C/c4ccc(Cl)cc4Cl)CC3)cc21 | 2.08 | 2.92 | 5.91 | 6 | 0 | 0 | 2 | 4.44
4 | CCn1cc(C(=O)O)c(=O)c2cc(F)c(N3CCN(C(=O)COc4ccc(C(C)(C)C)cc4)CC3)cc21 | 10.8 | 8.52 | 6.41 | 14 | 53 | 10.9 | 28 | 5.81
5 | CCn1cc(C(=O)O)c(=O)c2cc(F)c(N3CCN(C(=O)c4ccc(Cl)cc4)CC3)cc21 | 18.5 | 16.6 | 12.9 | 16 | 21 | 1.47 | 27 | 17.7
6 | CCn1cc(C(=O)O)c(=O)c2cc(F)c(N3CCN(C(=O)c4ccccc4Cl)CC3)cc21 | 19 | 16 | 14.2 | 41 | 5 | 8.97 | 27 | 16.9
7 | CCn1cc(C(=O)O)c(=O)c2cc(F)c(N3CCN(C(=O)c4ccccc4)CC3)cc21 | 20.7 | 17.9 | 15.8 | 42 | 25 | 5.92 | 23 | 22.7
